Measurements from ChEMBL document CHEMBL3097989, “Antimicrobial activity of de novo designed cationic peptides against multi-resistant clinical isolates” (Eur J Med Chem, 2014).
Where a SMILES comes first, the peptide text is derived from it.

Assays:
Klebsiella pneumoniae [1] = experiment: Antibacterial activity against Klebsiella pneumoniae M9491 clinical isolate expressing blaMOX gene by microdilution test; type: functional
In short: (§1)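 MIC by standard broth microdilution following CLSI recommendations, in Mueller Hinton broth supplemented with Ca²⁺ (20-25mg/L) and Mg²⁺ (10-12.5mg/L); peptides tested against a panel of multi-resistant clinical isolates plus ATCC reference strains.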

Acinetobacter sp. [2] = experiment: Antibacterial activity against Acinetobacter sp. M5949 clinical isolate expressing blaOXA-23 and blaOXA-GVI gene by microdilution test; type: functional; in short: as §1
Acinetobacter sp. [3] = experiment: Antibacterial activity against Acinetobacter sp. M5277 clinical isolate expressing blaPER gene by microdilution test; type: functional; in short: as §1
Acinetobacter sp. [4] = experiment: Antibacterial activity against Acinetobacter sp. PFAV1 clinical isolate expressing blaOXA-51, blaOXA-58 and blaPER gene by microdilution test; type: functional; in short: as §1
Acinetobacter sp. [5] = experiment: Antibacterial activity against Acinetobacter sp. M5179 clinical isolate expressing blaOXA-51 gene by microdilution test; type: functional; in short: as §1
Acinetobacter sp. [6] = experiment: Antibacterial activity against Acinetobacter sp. M5282 clinical isolate expressing blaOXA-51 gene by microdilution test; type: functional; in short: as §1
Acinetobacter sp. [7] = experiment: Antibacterial activity against Acinetobacter sp. M13523 clinical isolate expressing blaOXA-51 gene by microdilution test; type: functional; in short: as §1
Pseudomonas aeruginosa [8] = experiment: Antibacterial activity against Pseudomonas aeruginosa M7712 clinical isolate expressing blaSPM gene by microdilution test; type: functional
In short: (§2)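 MIC by standard broth microdilution following CLSI recommendations, in Mueller Hinton broth supplemented with Ca²⁺ (20-25 mg/L) and Mg²⁺ (10-12.5 mg/L); ATCC reference strains included in the panel.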

Pseudomonas aeruginosa [9] = experiment: Antibacterial activity against Pseudomonas aeruginosa M7525 clinical isolate expressing blaSPM gene by microdilution test; type: functional; in short: as §2
Pseudomonas aeruginosa [10] = experiment: Antibacterial activity against Pseudomonas aeruginosa M5200 clinical isolate expressing blaVIM and blaGES-1 gene by microdilution test; type: functional; in short: as §2
Pseudomonas aeruginosa [11] = experiment: Antibacterial activity against Pseudomonas aeruginosa M7723 clinical isolate expressing blaKPC-2 gene by microdilution test; type: functional; in short: as §2
Pseudomonas aeruginosa [12] = experiment: Antibacterial activity against Pseudomonas aeruginosa M13513 clinical isolate expressing blaKPC-2 gene by microdilution test; type: functional; in short: as §1
Pseudomonas aeruginosa [13] = experiment: Antibacterial activity against Pseudomonas aeruginosa PCOS12 by microdilution test; type: functional; in short: as §2
[14] = Toxicity in human RBC assessed as hemolytic activity relative to control; type: cell-based, Erythrocyte; conditions: red blood cells (RBC), read-out: Activity
In short: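 Heparinized human whole blood diluted 3x in PBS and centrifuged 10 min at 1500 rpm, repeated three times. Cells resuspended to 10% (v/v), then diluted to about 0.5% (v/v). Peptides added at various concentrations for 30 min at 37 °C. Supernatant absorbance read at 550 nm. Lysis calculated against buffer (0%) and water (100%). Readings taken in triplicate and averaged.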

Enterococcus faecium [15] = experiment: Antibacterial activity against Enterococcus faecium M2664 clinical isolate expressing vanA gene by microdilution test; type: functional; in short: as §1
Enterococcus faecium [16] = experiment: Antibacterial activity against Enterococcus faecium M2304 clinical isolate expressing vanA gene by microdilution test; type: functional; in short: as §1
Enterococcus faecium [17] = experiment: Antibacterial activity against Enterococcus faecium M2481 clinical isolate expressing vanB gene by microdilution test; type: functional; in short: as §1
Enterococcus faecium [18] = experiment: Antibacterial activity against Enterococcus faecium M2619 clinical isolate expressing vanB gene by microdilution test; type: functional; in short: as §1
Enterococcus faecalis [19] = experiment: Antibacterial activity against Enterococcus faecalis M6983 clinical isolate expressing vanA gene by microdilution test; type: functional; in short: as §1
Enterococcus faecalis [20] = experiment: Antibacterial activity against Enterococcus faecalis M6383 clinical isolate expressing vanA gene by microdilution test; type: functional; in short: as §1
Enterococcus faecalis [21] = experiment: Antibacterial activity against Enterococcus faecalis M4992 clinical isolate expressing vanA gene by microdilution test; type: functional; in short: as §1
Enterococcus faecalis [22] = experiment: Antibacterial activity against Enterococcus faecalis M6534 clinical isolate expressing vanB gene by microdilution test; type: functional; in short: as §1
Enterococcus faecalis [23] = experiment: Antibacterial activity against Enterococcus faecalis M4899 clinical isolate expressing vanB gene by microdilution test; type: functional; in short: as §1
Enterococcus faecalis [24] = experiment: Antibacterial activity against Enterococcus faecalis ATCC 51299 clinical isolate expressing vanB gene by microdilution test; type: functional; in short: as §1
Staphylococcus cohnii = experiment: Antibacterial activity against Staphylococcus cohnii M6767 clinical isolate expressing mecA gene by microdilution test; type: functional; in short: as §2
Staphylococcus hominis = experiment: Antibacterial activity against Staphylococcus hominis M2967 clinical isolate expressing mecA gene by microdilution test; type: functional; in short: as §2
[25] = test system: Staphylococcus haemolyticus; experiment: Antibacterial activity against Staphylococcus haemolyticus M3014 by microdilution test; type: functional; in short: as §2
[26] = test system: Staphylococcus haemolyticus; experiment: Antibacterial activity against Staphylococcus haemolyticus M2976 clinical isolate expressing mecA gene by microdilution test; type: functional; in short: as §2
[27] = test system: Staphylococcus saprophyticus; experiment: Antibacterial activity against Staphylococcus saprophyticus M2981 clinical isolate expressing mecA gene by microdilution test; type: functional; in short: as §2
[28] = test system: Staphylococcus saprophyticus; experiment: Antibacterial activity against Staphylococcus saprophyticus M4070 clinical isolate expressing mecA gene by microdilution test; type: functional; in short: as §2
[29] = test system: Staphylococcus epidermidis; experiment: Antibacterial activity against Staphylococcus epidermidis M2919 clinical isolate expressing mecA gene by microdilution test; type: functional; in short: as §2
[30] = test system: Staphylococcus epidermidis; experiment: Antibacterial activity against Staphylococcus epidermidis M2931 by microdilution test; type: functional; in short: as §2
[31] = test system: Staphylococcus epidermidis; experiment: Antibacterial activity against Staphylococcus epidermidis M2923 by microdilution test; type: functional; in short: as §2
Staphylococcus aureus [32] = experiment: Antibacterial activity against Staphylococcus aureus M6784 clinical isolate expressing mecA gene by microdilution test; type: functional; in short: as §2
Staphylococcus aureus [33] = experiment: Antibacterial activity against Staphylococcus aureus M4046 clinical isolate expressing mecA gene by microdilution test; type: functional; in short: as §2
Staphylococcus aureus [34] = experiment: Antibacterial activity against Staphylococcus aureus M2832 clinical isolate expressing mecA gene by microdilution test; type: functional; in short: as §2
Staphylococcus aureus [35] = experiment: Antibacterial activity against Staphylococcus aureus M6794 clinical isolate expressing mecA gene by microdilution test; type: functional; in short: as §2
Staphylococcus aureus [36] = experiment: Antibacterial activity against Staphylococcus aureus P204 clinical isolate expressing ermA gene by microdilution test; type: functional; in short: as §2
Staphylococcus aureus [37] = experiment: Antibacterial activity against Staphylococcus aureus ATCC 29213 by microdilution test; type: functional; in short: as §2
Escherichia coli [38] = experiment: Antibacterial activity against Escherichia coli M9209 clinical isolate expressing blaKPC-2 gene by microdilution test; type: functional; in short: as §1
Escherichia coli [39] = experiment: Antibacterial activity against Escherichia coli PABC11 clinical isolate expressing blaCTX-M-2 gene by microdilution test; type: functional; in short: as §1
Escherichia coli [40] = experiment: Antibacterial activity against Escherichia coli M7859 clinical isolate expressing blaCIT gene by microdilution test; type: functional; in short: as §1
Escherichia coli [41] = experiment: Antibacterial activity against Escherichia coli ATCC 25922 by microdilution test; type: functional; in short: as §1
Klebsiella pneumoniae [42] = experiment: Antibacterial activity against Klebsiella pneumoniae M9885 clinical isolate expressing blaKPC-2 gene by microdilution test; type: functional; in short: as §1
Klebsiella pneumoniae [43] = experiment: Antibacterial activity against Klebsiella pneumoniae M13540 clinical isolate expressing blaKPC-2 gene by microdilution test; type: functional; in short: as §1
Klebsiella pneumoniae [44] = experiment: Antibacterial activity against Klebsiella pneumoniae M1803 clinical isolate expressing blaPER-2, blaCTX-M-2, blaTEM-1, blaSHV and blaOXA-9 gene by microdilution test; type: functional; in short: as §1
Klebsiella pneumoniae [45] = experiment: Antibacterial activity against Klebsiella pneumoniae M9375 clinical isolate expressing blaCTX-M-2, blaTEM-1 and blaSHV-1 gene by microdilution test; type: functional; in short: as §1
Klebsiella pneumoniae [46] = experiment: Antibacterial activity against Klebsiella pneumoniae M9310 clinical isolate expressing blaCTX-M-2, blaTEM-1 and blaSHV-1 gene by microdilution test; type: functional; in short: as §1
Klebsiella pneumoniae [47] = experiment: Antibacterial activity against Klebsiella pneumoniae M5825 clinical isolate expressing blaGES-3 and blaCTX-M-2 gene by microdilution test; type: functional; in short: as §1

H-WPKWWKWKRRWGRKKAKKRRG-NH2
1020 µg/mL: MIC90 (Klebsiella pneumoniae [1]) | MIC90 (Klebsiella pneumoniae [45])
8 µg/mL: MIC90 (Staphylococcus hominis)
32 µg/mL: MIC90 (Pseudomonas aeruginosa [12]) | MIC90 (Enterococcus faecium [17]) | MIC90 (Enterococcus faecium [18]) | MIC90 (Staphylococcus aureus [32]) | MIC90 (Staphylococcus aureus [33]) | MIC90 (Staphylococcus aureus [34]) | MIC90 (Staphylococcus aureus [35]) | MIC90 (Staphylococcus aureus [37])
256 µg/mL: MIC90 (Acinetobacter sp. [2]) | MIC90 (Enterococcus faecalis [23]) | MIC90 (Enterococcus faecalis [24])
16 µg/mL: MIC90 (Enterococcus faecium [15]) | MIC90 (Enterococcus faecium [16]) | MIC90 (Staphylococcus cohnii) | MIC90 [25] | MIC90 [26] | MIC90 [27] | MIC90 [28] | MIC90 [29] | MIC90 [30] | MIC90 [31]
> 1020 µg/mL: MIC90 (Klebsiella pneumoniae [42]) | MIC90 (Klebsiella pneumoniae [43]) | MIC90 (Klebsiella pneumoniae [44]) | MIC90 (Klebsiella pneumoniae [46]) | MIC90 (Klebsiella pneumoniae [47])
128 µg/mL: MIC90 (Enterococcus faecalis [20]) | MIC90 (Enterococcus faecalis [21]) | MIC90 (Enterococcus faecalis [22]) | MIC90 (Escherichia coli [38]) | MIC90 (Escherichia coli [39]) | MIC90 (Escherichia coli [40]) | MIC90 (Escherichia coli [41])
3.4%: hemolysis [14]
64 µg/mL: MIC90 (Acinetobacter sp. [3]) | MIC90 (Acinetobacter sp. [4]) | MIC90 (Acinetobacter sp. [5]) | MIC90 (Acinetobacter sp. [6]) | MIC90 (Acinetobacter sp. [7]) | MIC90 (Pseudomonas aeruginosa [8]) | MIC90 (Pseudomonas aeruginosa [9]) | MIC90 (Pseudomonas aeruginosa [10]) | MIC90 (Pseudomonas aeruginosa [11]) | MIC90 (Pseudomonas aeruginosa [13]) | MIC90 (Enterococcus faecalis [19]) | MIC90 (Staphylococcus aureus [36])

CC[C@H](C)[C@H](N)C(=O)N[C@@H](CC(C)C)C(=O)N[C@@H](CCCNC(=N)N)C(=O)N[C@@H](Cc1c[nH]c2ccccc12)C(=O)N1CCC[C@H]1C(=O)N[C@@H](Cc1c[nH]c2ccccc12)C(=O)N[C@@H](Cc1c[nH]c2ccccc12)C(=O)N1CCC[C@H]1C(=O)N[C@@H](Cc1c[nH]c2ccccc12)C(=O)N[C@@H](CCCNC(=N)N)C(=O)N[C@@H](CCCNC(=N)N)C(=O)N[C@@H](CCCCN)C(N)=O.Cl.Cl.Cl.Cl.Cl [OMIGANAN PENTAHYDROCHLORIDE] (H-ILRWPWWPWRRK-NH2)
128 µg/mL: MIC90 (Klebsiella pneumoniae [1]) | MIC90 (Enterococcus faecalis [19]) | MIC90 (Enterococcus faecalis [20]) | MIC90 (Enterococcus faecalis [21])
512 µg/mL: MIC90 (Pseudomonas aeruginosa [8]) | MIC90 (Pseudomonas aeruginosa [9]) | MIC90 (Pseudomonas aeruginosa [10]) | MIC90 (Pseudomonas aeruginosa [13])
16 µg/mL: MIC90 (Acinetobacter sp. [4]) | MIC90 (Enterococcus faecium [17]) | MIC90 (Enterococcus faecium [18]) | MIC90 [30]
1020 µg/mL: MIC90 (Klebsiella pneumoniae [44])
32 µg/mL: MIC90 (Acinetobacter sp. [2]) | MIC90 (Acinetobacter sp. [3]) | MIC90 (Acinetobacter sp. [5]) | MIC90 (Acinetobacter sp. [7]) | MIC90 (Staphylococcus aureus [32]) | MIC90 (Staphylococcus aureus [33]) | MIC90 (Staphylococcus aureus [37]) | MIC90 (Klebsiella pneumoniae [45])
64 µg/mL: MIC90 (Staphylococcus aureus [34]) | MIC90 (Staphylococcus aureus [35]) | MIC90 (Staphylococcus aureus [36]) | MIC90 (Escherichia coli [38]) | MIC90 (Escherichia coli [39]) | MIC90 (Escherichia coli [40]) | MIC90 (Escherichia coli [41]) | MIC90 (Klebsiella pneumoniae [46]) | MIC90 (Klebsiella pneumoniae [47])
4 µg/mL: MIC90 (Enterococcus faecium [16]) | MIC90 (Staphylococcus cohnii) | MIC90 (Staphylococcus hominis) | MIC90 [25] | MIC90 [26]
8 µg/mL: MIC90 (Acinetobacter sp. [6]) | MIC90 (Enterococcus faecium [15]) | MIC90 [27] | MIC90 [28] | MIC90 [29] | MIC90 [31]
256 µg/mL: MIC90 (Pseudomonas aeruginosa [11]) | MIC90 (Pseudomonas aeruginosa [12]) | MIC90 (Enterococcus faecalis [22]) | MIC90 (Enterococcus faecalis [23]) | MIC90 (Enterococcus faecalis [24]) | MIC90 (Klebsiella pneumoniae [42]) | MIC90 (Klebsiella pneumoniae [43])
10%: hemolysis [14]
